Assay results: ChEMBL document CHEMBL1649446, “Comparative antipneumococcal activities of sulopenem and other drugs” (2009)
Converted amounts (≈) assume the structure as drawn.

Tests used:
Assay type in all cases: functional
Streptococcus pneumoniae [1] = experiment: Antimicrobial activity against Streptococcus pneumoniae isolate 1397 by agar dilution method
Outline: (§1)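 Agar dilution MIC on Mueller-Hinton agar with 5% sheep blood, inocula 10^4 CFU/spot; amoxicillin-clavulanate combined 1:2; S. pneumoniae ATCC 49619 quality control each run.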

Streptococcus pneumoniae [2] = experiment: Antimicrobial activity against Streptococcus pneumoniae isolate 3481 by agar dilution method; outline: as §1
Streptococcus pneumoniae [3] = experiment: Antimicrobial activity against penicillin-susceptible Streptococcus pneumoniae by agar dilution method
Streptococcus pneumoniae [4] = experiment: Antimicrobial activity against Streptococcus pneumoniae 4 by time-kill analysis
Outline: (§2)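 Time-kill in cation-adjusted Mueller-Hinton broth with 5% lysed horse blood; inocula 5 × 105 to 5 × 10^6 CFU/ml; drugs at MIC, 2× and 4× MIC; 35°C shaking water bath; viable counts at 0, 3, 6, 12, 24 h. Bactericidal = ≥3 log10 CFU/ml (99.9%) drop from original inoculum; 90%/99%/99.9% killing scored per strain.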

Streptococcus pneumoniae [5] = experiment: Antimicrobial activity against Streptococcus pneumoniae isolate 1394 by agar dilution method
Streptococcus pneumoniae [6] = experiment: Antimicrobial activity against Streptococcus pneumoniae isolate 33 by agar dilution method; outline: as §1
Streptococcus pneumoniae [7] = experiment: Antimicrobial activity against Streptococcus pneumoniae isolate 1564 by agar dilution method
Streptococcus pneumoniae [8] = experiment: Antimicrobial activity against penicillin-intermediate Streptococcus pneumoniae by agar dilution method
Streptococcus pneumoniae [9] = experiment: Antimicrobial activity against Streptococcus pneumoniae isolate 4747 by agar dilution method; outline: as §1
Streptococcus pneumoniae [10] = experiment: Antimicrobial activity against Streptococcus pneumoniae isolate 3455 by agar dilution method
Streptococcus pneumoniae [11] = experiment: Antimicrobial activity against penicillin-resistant Streptococcus pneumoniae by agar dilution method; outline: as §1
Streptococcus pneumoniae [12] = experiment: Antimicrobial activity against Streptococcus pneumoniae isolate 2617 by agar dilution method; outline: as §1
Streptococcus pneumoniae [13] = experiment: Antimicrobial activity against Streptococcus pneumoniae isolate 3263 by agar dilution method
Streptococcus pneumoniae [14] = experiment: Antimicrobial activity against Streptococcus pneumoniae isolate 1147 by agar dilution method; outline: as §1
Streptococcus pneumoniae [15] = experiment: Antimicrobial activity against Streptococcus pneumoniae isolate 1146 by agar dilution method; outline: as §1
Streptococcus pneumoniae [16] = experiment: Antimicrobial activity against Streptococcus pneumoniae isolate 1384 by agar dilution method; outline: as §1
Streptococcus pneumoniae [17] = experiment: Antimicrobial activity against Streptococcus pneumoniae isolate 3458 by agar dilution method
Streptococcus pneumoniae [18] = experiment: Antimicrobial activity against Streptococcus pneumoniae 1 by time-kill analysis
Outline: (§3)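 Time-kill in cation-adjusted Mueller-Hinton broth with 5% lysed horse blood; inocula 5 × 105 to 5 × 10^6 CFU/ml; drugs at MIC, 2× and 4× MIC; 35°C shaking water bath; viable counts at 0, 3, 6, 12 and 24 h. Bactericidal if ≥3 log10 CFU/ml (99.9%) reduction from original inoculum; 90% and 99% killing also scored.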

Streptococcus pneumoniae [19] = experiment: Antimicrobial activity against Streptococcus pneumoniae isolate 4755 by agar dilution method; outline: as §1
Streptococcus pneumoniae [20] = experiment: Antimicrobial activity against Streptococcus pneumoniae isolate 3282 by agar dilution method
Streptococcus pneumoniae [21] = experiment: Antimicrobial activity against Streptococcus pneumoniae 2 by time-kill analysis; outline: as §2
Streptococcus pneumoniae [22] = experiment: Antimicrobial activity against Streptococcus pneumoniae isolate 1055 by agar dilution method
Streptococcus pneumoniae [23] = experiment: Antimicrobial activity against Streptococcus pneumoniae isolate 2880 by agar dilution method; outline: as §1
Streptococcus pneumoniae [24] = experiment: Antimicrobial activity against Streptococcus pneumoniae 5 by time-kill analysis; outline: as §3
Streptococcus pneumoniae [25] = experiment: Antimicrobial activity against Streptococcus pneumoniae isolate 3791 by agar dilution method; outline: as §1
Streptococcus pneumoniae [26] = experiment: Antimicrobial activity against Streptococcus pneumoniae 3 by time-kill analysis; outline: as §2
Streptococcus pneumoniae [27] = experiment: Antimicrobial activity against Streptococcus pneumoniae isolate 3681 by agar dilution method; outline: as §1
Streptococcus pneumoniae [28] = experiment: Antimicrobial activity against Streptococcus pneumoniae isolate 3412 by agar dilution method; outline: as §1
Streptococcus pneumoniae [29] = experiment: Antimicrobial activity against Streptococcus pneumoniae isolate 24 by agar dilution method
Streptococcus pneumoniae [30] = experiment: Antimicrobial activity against Streptococcus pneumoniae 7 by time-kill analysis; outline: as §2
Streptococcus pneumoniae [31] = experiment: Antimicrobial activity against Streptococcus pneumoniae isolate 3587 by agar dilution method
Streptococcus pneumoniae [32] = experiment: Antimicrobial activity against Streptococcus pneumoniae isolate 3346 by agar dilution method
Streptococcus pneumoniae [33] = experiment: Antimicrobial activity against Streptococcus pneumoniae 8 by time-kill analysis; outline: as §2
Streptococcus pneumoniae [34] = experiment: Antimicrobial activity against Streptococcus pneumoniae 19A by agar dilution method; outline: as §1
Streptococcus pneumoniae [35] = experiment: Antimicrobial activity against Streptococcus pneumoniae 12 by time-kill analysis; outline: as §2
Streptococcus pneumoniae [36] = experiment: Antimicrobial activity against Streptococcus pneumoniae 6 by time-kill analysis; outline: as §2
Streptococcus pneumoniae [37] = experiment: Antimicrobial activity against Streptococcus pneumoniae isolate 1424 by agar dilution method; outline: as §1
Streptococcus pneumoniae [38] = experiment: Antimicrobial activity against Streptococcus pneumoniae isolate 37 by agar dilution method; outline: as §1
Streptococcus pneumoniae [39] = experiment: Antimicrobial activity against Streptococcus pneumoniae 11 by time-kill analysis; outline: as §2
Streptococcus pneumoniae [40] = experiment: Antimicrobial activity against Streptococcus pneumoniae isolate 3275 by agar dilution method; outline: as §1
Streptococcus pneumoniae [41] = experiment: Antimicrobial activity against Streptococcus pneumoniae 9 by time-kill analysis; outline: as §3
Streptococcus pneumoniae [42] = experiment: Antimicrobial activity against Streptococcus pneumoniae isolate 2874 by agar dilution method; outline: as §1
Streptococcus pneumoniae [43] = experiment: Antimicrobial activity against Streptococcus pneumoniae isolate 2688 by agar dilution method; outline: as §1
Streptococcus pneumoniae [44] = experiment: Antimicrobial activity against Streptococcus pneumoniae 10 by time-kill analysis; outline: as §2
Streptococcus pneumoniae [45] = experiment: Antimicrobial activity against Streptococcus pneumoniae isolate 3374 by agar dilution method; outline: as §1
Streptococcus pneumoniae [46] = experiment: Antimicrobial activity against Streptococcus pneumoniae isolate 3260 by agar dilution method
Streptococcus pneumoniae [47] = experiment: Antimicrobial activity against Streptococcus pneumoniae isolate 2686 by agar dilution method; outline: as §1

Question: Which results are given for `C[C@@H](O)[C@H]1C(=O)N2C(C(=O)O)=C(S[C@@H]3CN[C@H](C(=O)N(C)C)C3)[C@H](C)[C@H]12` [MEROPENEM]?
Answer: MIC (Streptococcus pneumoniae [1]): 0.5 µg/mL (≈ 1.3 µM); MIC (Streptococcus pneumoniae [2]): 0.25 µg/mL (≈ 0.652 µM); MIC50 (Streptococcus pneumoniae [3]): 0.016 µg/mL (≈ 0.0417 µM); MIC90 (Streptococcus pneumoniae [3]): 0.016 µg/mL (≈ 0.0417 µM); MIC (Streptococcus pneumoniae [4]): 0.5 µg/mL (≈ 1.3 µM); MIC (Streptococcus pneumoniae [5]): 0.5 µg/mL (≈ 1.3 µM); MIC (Streptococcus pneumoniae [6]): 1 µg/mL (≈ 2.61 µM); MIC (Streptococcus pneumoniae [7]): 0.125 µg/mL (≈ 0.326 µM); MIC50 (Streptococcus pneumoniae [8]): 0.06 µg/mL (≈ 0.156 µM); MIC90 (Streptococcus pneumoniae [8]): 0.25 µg/mL (≈ 0.652 µM); MIC (Streptococcus pneumoniae [9]): 0.25 µg/mL (≈ 0.652 µM); MIC (Streptococcus pneumoniae [10]): 1 µg/mL (≈ 2.61 µM); MIC50 (Streptococcus pneumoniae [11]): 0.5 µg/mL (≈ 1.3 µM); MIC90 (Streptococcus pneumoniae [11]): 0.5 µg/mL (≈ 1.3 µM); MIC (Streptococcus pneumoniae [12]): 0.25 µg/mL (≈ 0.652 µM); MIC (Streptococcus pneumoniae [13]): 0.25 µg/mL (≈ 0.652 µM); MIC (Streptococcus pneumoniae [14]): 2 µg/mL (≈ 5.22 µM); MIC (Streptococcus pneumoniae [15]): 1 µg/mL (≈ 2.61 µM); MIC (Streptococcus pneumoniae [16]): 0.25 µg/mL (≈ 0.652 µM); MIC (Streptococcus pneumoniae [17]): 1 µg/mL (≈ 2.61 µM); MIC (Streptococcus pneumoniae [18]): 0.016 µg/mL (≈ 0.0417 µM); MIC (Streptococcus pneumoniae [19]): 0.25 µg/mL (≈ 0.652 µM); MIC (Streptococcus pneumoniae [20]): 0.25 µg/mL (≈ 0.652 µM); MIC (Streptococcus pneumoniae [21]): 8 ng/mL (≈ 0.0209 µM); MIC (Streptococcus pneumoniae [22]): 0.5 µg/mL (≈ 1.3 µM); MIC (Streptococcus pneumoniae [23]): 0.5 µg/mL (≈ 1.3 µM); MIC (Streptococcus pneumoniae [24]): 2 µg/mL (≈ 5.22 µM); MIC (Streptococcus pneumoniae [25]): 0.25 µg/mL (≈ 0.652 µM); MIC (Streptococcus pneumoniae [26]): 0.25 µg/mL (≈ 0.652 µM); MIC (Streptococcus pneumoniae [27]): 0.25 µg/mL (≈ 0.652 µM); MIC (Streptococcus pneumoniae [28]): 0.25 µg/mL (≈ 0.652 µM); MIC (Streptococcus pneumoniae [29]): 0.5 µg/mL (≈ 1.3 µM); MIC (Streptococcus pneumoniae [30]): 1 µg/mL (≈ 2.61 µM); MIC (Streptococcus pneumoniae [31]): 0.5 µg/mL (≈ 1.3 µM); MIC (Streptococcus pneumoniae [32]): 0.25 µg/mL (≈ 0.652 µM); MIC (Streptococcus pneumoniae [33]): 1 µg/mL (≈ 2.61 µM); MIC50 (Streptococcus pneumoniae [34]): 1 µg/mL (≈ 2.61 µM); MIC90 (Streptococcus pneumoniae [34]): 1 µg/mL (≈ 2.61 µM); MIC (Streptococcus pneumoniae [35]): 0.5 µg/mL (≈ 1.3 µM); MIC (Streptococcus pneumoniae [36]): 0.12 µg/mL (≈ 0.313 µM); MIC (Streptococcus pneumoniae [37]): 0.5 µg/mL (≈ 1.3 µM); MIC (Streptococcus pneumoniae [38]): 1 µg/mL (≈ 2.61 µM); MIC (Streptococcus pneumoniae [39]): 1 µg/mL (≈ 2.61 µM); MIC (Streptococcus pneumoniae [40]): 0.125 µg/mL (≈ 0.326 µM); MIC (Streptococcus pneumoniae [41]): 0.12 µg/mL (≈ 0.313 µM); MIC (Streptococcus pneumoniae [42]): 1 µg/mL (≈ 2.61 µM); MIC (Streptococcus pneumoniae [43]): 0.5 µg/mL (≈ 1.3 µM); MIC (Streptococcus pneumoniae [44]): 0.06 µg/mL (≈ 0.156 µM); MIC (Streptococcus pneumoniae [45]): 0.25 µg/mL (≈ 0.652 µM); MIC (Streptococcus pneumoniae [46]): 0.25 µg/mL (≈ 0.652 µM); MIC (Streptococcus pneumoniae [47]): 0.5 µg/mL (≈ 1.3 µM)
